Results as given in ChEMBL document CHEMBL4007396, “New diphenylmethane derivatives as peroxisome proliferator-activated receptor alpha/gamma dual agonists endowed with anti-proliferative effects and mitochondrial activity” (Eur J Med Chem, 2017).
The source made the active and inactive calls. The rule behind the calls is not given here.

Columns and labels:
[1] = molecular target: T1, Peroxisome proliferator-activated receptor alpha (Homo sapiens, UniProt Q07869); test: Binding affinity to PPARalpha (unknown origin) assessed as thermodynamic dissociation constant by SPR assay
T1 sequence (Q07869 whole entry): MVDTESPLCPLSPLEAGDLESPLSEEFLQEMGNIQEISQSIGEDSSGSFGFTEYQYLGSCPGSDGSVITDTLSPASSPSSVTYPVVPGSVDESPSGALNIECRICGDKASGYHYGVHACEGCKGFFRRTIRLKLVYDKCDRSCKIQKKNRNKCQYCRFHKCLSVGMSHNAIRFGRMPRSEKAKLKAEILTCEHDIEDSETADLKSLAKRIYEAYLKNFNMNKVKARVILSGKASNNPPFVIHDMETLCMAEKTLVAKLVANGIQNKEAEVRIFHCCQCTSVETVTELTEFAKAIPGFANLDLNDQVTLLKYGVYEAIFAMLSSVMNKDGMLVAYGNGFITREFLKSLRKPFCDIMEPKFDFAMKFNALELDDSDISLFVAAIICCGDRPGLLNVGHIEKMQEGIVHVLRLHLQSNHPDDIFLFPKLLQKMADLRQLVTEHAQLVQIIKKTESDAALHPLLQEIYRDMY

HT-29 = test: Growth inhibition of human HT-29 cells assessed as cell vitality up to 10 uM up to 72 hrs by hemocytometry relative to control; type: functional; design: scale not given: the % may be the effect or the level left
Procedure, shortened: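 Exponentially growing HT-29 colon adenocarcinoma cells (D-MEM, 10% FBS, 37 °C, 5% CO2) exposed to vehicle (DMSO, final <0.1%) or 1, 5 and 10 μM compound in 10% FBS medium for 24, 48 and 72 hs; cells washed, trypsinized and counted by Bürker hemocytometer, three counts per well. Viability relative to vehicle; mean ± SD of three independent experiments in duplicate.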

[2] = molecular target: T1, Peroxisome proliferator-activated receptor alpha; test: Binding affinity to PPARalpha (unknown origin) assessed as kinetic dissociation constant by SPR assay
[3] = molecular target: T2, Peroxisome proliferator-activated receptor gamma (Homo sapiens, UniProt P37231); test: Binding affinity to PPARgamma (unknown origin) assessed as thermodynamic dissociation constant by SPR assay
T2 sequence (P37231 whole entry): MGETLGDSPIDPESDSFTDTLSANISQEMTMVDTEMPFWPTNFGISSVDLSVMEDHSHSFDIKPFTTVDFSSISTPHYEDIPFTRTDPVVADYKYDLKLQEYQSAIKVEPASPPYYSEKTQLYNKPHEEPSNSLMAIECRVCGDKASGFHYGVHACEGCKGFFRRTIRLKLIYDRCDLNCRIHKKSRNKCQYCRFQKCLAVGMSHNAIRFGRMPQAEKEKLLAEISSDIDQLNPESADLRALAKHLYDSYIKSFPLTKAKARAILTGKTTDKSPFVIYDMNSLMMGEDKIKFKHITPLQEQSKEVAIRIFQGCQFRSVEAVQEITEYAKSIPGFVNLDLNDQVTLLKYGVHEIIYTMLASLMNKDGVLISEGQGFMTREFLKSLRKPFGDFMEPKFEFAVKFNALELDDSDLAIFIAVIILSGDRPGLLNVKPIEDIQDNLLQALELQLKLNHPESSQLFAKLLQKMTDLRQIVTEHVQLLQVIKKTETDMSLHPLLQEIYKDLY

[4] = molecular target: T3, Peroxisome proliferator-activated receptor delta (Homo sapiens, UniProt Q03181); test: Transactivation of GAL4-fused human PPARdelta LBD expressed in human HepG2 cells after 20 hrs by luciferase reporter gene assay; type: cell-based
T3 sequence (Q03181 whole entry): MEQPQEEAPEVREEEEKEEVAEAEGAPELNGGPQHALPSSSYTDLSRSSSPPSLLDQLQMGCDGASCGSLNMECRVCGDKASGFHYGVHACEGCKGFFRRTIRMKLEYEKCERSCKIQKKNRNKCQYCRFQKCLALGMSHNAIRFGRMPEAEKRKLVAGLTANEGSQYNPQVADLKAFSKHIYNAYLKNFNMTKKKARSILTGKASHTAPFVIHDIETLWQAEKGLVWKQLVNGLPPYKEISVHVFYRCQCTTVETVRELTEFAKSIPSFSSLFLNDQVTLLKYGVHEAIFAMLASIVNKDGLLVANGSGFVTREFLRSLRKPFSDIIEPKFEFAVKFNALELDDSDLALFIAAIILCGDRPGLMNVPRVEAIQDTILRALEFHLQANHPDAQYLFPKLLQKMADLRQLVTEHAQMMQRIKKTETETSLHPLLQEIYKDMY
Procedure, shortened: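 HepG2 cells seeded 10⁵/well, transfected after 24 h by calcium phosphate with GAL4-PPARδ-LBD (30 ng), pGAL5TKpGL3 luciferase reporter (100 ng) and pCMVβgal (250 ng); 4 h later treated 20 h in triplicate with ligands up to 2 μM. Luciferase in cell extracts normalised to β-galactosidase (ONPG); efficacy as % of maximal fold induction of reference agonist L-165,041; experiments repeated at least twice.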

[5] = molecular target: T2, Peroxisome proliferator-activated receptor gamma; test: Binding affinity to PPARgamma (unknown origin) assessed as kinetic dissociation constant by SPR assay
[6] = molecular target: T3, Peroxisome proliferator-activated receptor delta; test: Binding affinity to PPARdelta (unknown origin) assessed as kinetic dissociation constant by SPR assay
[7] = molecular target: T3, Peroxisome proliferator-activated receptor delta; test: Binding affinity to PPARdelta (unknown origin) assessed as thermodynamic dissociation constant by SPR assay; details: read-out: Kd
HepG2 = test: Cytotoxicity against human HepG2 cells at >2 uM; type: cell-based
[8] = molecular target: T4, Bile acid receptor (Homo sapiens) (UniProt Q96RI1); test: Agonist activity at GAL4-fused human FXR LBD expressed in human HepG2 cells up to 2 uM after 20 hrs by luciferase reporter gene assay; type: cell-based
T4 sequence (whole entry): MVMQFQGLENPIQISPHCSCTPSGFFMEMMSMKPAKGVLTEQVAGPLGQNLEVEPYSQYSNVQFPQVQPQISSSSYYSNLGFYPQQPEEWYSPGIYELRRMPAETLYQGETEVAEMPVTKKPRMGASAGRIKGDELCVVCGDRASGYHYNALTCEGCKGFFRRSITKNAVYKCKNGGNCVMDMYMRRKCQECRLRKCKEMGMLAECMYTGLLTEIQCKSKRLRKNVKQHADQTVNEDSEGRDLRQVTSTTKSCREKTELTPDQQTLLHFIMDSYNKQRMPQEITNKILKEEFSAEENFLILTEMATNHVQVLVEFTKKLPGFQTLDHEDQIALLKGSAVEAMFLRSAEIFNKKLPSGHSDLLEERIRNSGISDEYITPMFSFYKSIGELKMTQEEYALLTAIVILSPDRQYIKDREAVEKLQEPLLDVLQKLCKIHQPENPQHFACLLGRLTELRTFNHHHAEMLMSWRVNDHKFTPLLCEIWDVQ
Procedure, shortened: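 HepG2 in MEM/10% FBS, calcium-phosphate co-transfection 24 h after seeding with GAL4-FXR-LBD (30 ng), pGAL5TKpGL3 luciferase reporter (100 ng) and pCMVβgal (250 ng); 4 h later, 20 h ligand exposure in triplicate. Luciferase normalized to β-galactosidase (ONPG); efficacy as % of maximal fold induction of chenodeoxycholic acid reference; tested up to 2 μM.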

[9] = molecular target: T5, Peroxisome proliferator-activated receptor alpha (Homo sapiens) (UniProt Q07869); test: Agonist activity at PPARalpha in human HepG2 cells assessed as increase in CAC mRNA level at 1 uM after 24 hrs by RT-PCR method; type: cell-based
T5 sequence (whole entry): T1 sequence (Q07869 whole entry)
Procedure, shortened: (§1)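 Serum-free HepG2 exposed 24 h to 1 μM test agent (Wy-14,643 reference at 50 μM). RNA extracted from 1x10⁶ cells; TaqMan real-time RT-PCR for CAC, CPT1 or PPARα, normalized to β-actin. Mean ± SD of three independent duplicate experiments; one-way ANOVA with Bonferroni test.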

[10] = molecular target: T5, Peroxisome proliferator-activated receptor alpha (Homo sapiens); test: Agonist activity at PPARalpha in human HepG2 cells assessed as increase in CPT1 mRNA level at 1 uM after 24 hrs by RT-PCR method; type: cell-based; procedure, shortened: as §1
[11] = molecular target: T5, Peroxisome proliferator-activated receptor alpha (Homo sapiens); test: Agonist activity at PPARalpha assessed as induction of positive regulatory loop based receptor transcriptional activation by measuring upregulation of PPARalpha protein expression level in human HepG2 cells at 1 uM after 48 hrs by Western blot method; type: cell-based
Procedure, shortened: (§2)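 HepG2 serum-depleted 24 h, then treated 48 h with 1 μM compound (Wy-14,643 at 50 μM as reference). Nitrocellulose immunoblots probed for CAC, CPT1 or PPARα with β-actin loading control, chemiluminescent detection; band densitometry expressed as fold change versus untreated cells; three independent experiments.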

[12] = molecular target: T6, Peroxisome proliferator-activated receptor gamma (Homo sapiens) (UniProt P37231); test: Agonist activity at PPARgamma in human HT-29 cells assessed as upregulation of p21waf1/cip1 protein expression at 10 uM after 48 hrs by Western blot method; type: cell-based
T6 sequence (whole entry): T2 sequence (P37231 whole entry)
Procedure, shortened: (§3)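 HT-29 or HEK293T cells in DMEM/10% FBS treated 48 h with 10 μM compound (DMSO vehicle, final below 0.1%). RIPA lysates (with protease inhibitors), 80 μg protein per lane immunoblotted for p21waf1/cip1 with β-actin loading control; densitometric p21/β-actin ratio, mean ± SD of at least three independent experiments.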

[13] = molecular target: T5, Peroxisome proliferator-activated receptor alpha (Homo sapiens); test: Agonist activity at PPARalpha assessed as induction of positive regulatory loop based receptor transcriptional activation by measuring upregulation of PPARalpha mRNA level in human HepG2 cells at 1 uM after 24 hrs by RT-PCR method; type: cell-based; procedure, shortened: as §1
[14] = molecular target: T6, Peroxisome proliferator-activated receptor gamma (Homo sapiens); test: Agonist activity at PPARgamma in human HT-29 cells harboring APC mutant assessed as inhibition of Wnt/beta-catenin signaling pathway by measuring decrease in c-Myc level at 10 uM treated for 24 hrs by Western blot method; type: cell-based
Procedure, shortened: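 RIPA lysates, 80 μg protein immunoblotted for c-Myc with β-actin loading control; c-Myc/β-actin densitometry, mean ± SD of at least three independent experiments.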

[15] = molecular target: T5, Peroxisome proliferator-activated receptor alpha (Homo sapiens); test: Agonist activity at PPARalpha in human HepG2 cells assessed as increase in CAC protein expression level at 1 uM after 48 hrs by Western blot method; type: cell-based; procedure, shortened: as §2
HEK-293T = test: Effect on p21waf1/cip1 protein expression in HEK293T cells at 10 uM after 48 hrs by Western blot method; type: cell-based; details: human; procedure, shortened: as §3
[16] = molecular target: T1, Peroxisome proliferator-activated receptor alpha; test: Transactivation of GAL4-fused human PPARalpa LBD expressed in human HepG2 cells after 20 hrs by luciferase reporter gene assay; type: cell-based
[17] = molecular target: T5, Peroxisome proliferator-activated receptor alpha (Homo sapiens); test: Agonist activity at PPARalpha in human HepG2 cells assessed as increase in mitochondrial mass at 1 uM by CellLight Mitochondria-GFP staining based fluorescent microscopic method relative to control; type: cell-based
Procedure, shortened: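 Serum-free HepG2 at 60% confluence transduced with Mitochondria-GFP BacMam 2.0 (50 particles/cell) and given 1 μM compound or 50 μM Wy-14,643 for 24 h. Imaged at 20x with GFP filters (ex 485/em 535 nm); separately, SDS/Tris pH 7.5 lysates read at ex 475, em 500-550 nm. Mean ± SD of three experiments, ANOVA/Bonferroni.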

[18] = molecular target: T5, Peroxisome proliferator-activated receptor alpha (Homo sapiens); test: Agonist activity at PPARalpha in human HepG2 cells assessed as increase in CPT1 protein expression level at 1 uM after 48 hrs by Western blot method; type: cell-based; procedure, shortened: as §2
[19] = molecular target: T2, Peroxisome proliferator-activated receptor gamma; test: Transactivation of GAL4-fused human PPARgamma LBD expressed in human HepG2 cells after 20 hrs by luciferase reporter gene assay; type: cell-based

CN(CCOc1ccc(CC2SC(=O)NC2=O)cc1)c1ccccn1 (configuration not stated) [ROSIGLITAZONE]
Kd [1]: Not Active | Activity (HT-29): 65% | Kd [2]: Not Active

CCCc1c(OCCCOc2ccc(OCC(=O)O)cc2)ccc(C(C)=O)c1O
Kd [3]: Not Active | Kd [1]: Not Active | EC50 [4]: 20 nM | Kd [5]: Not Active | Kd [6]: 0.43 s⁻¹ | Kd [2]: Not Active | Kd [7]: 76.4 nM

CCC(CC)(c1ccc(OCc2nc(-c3c(Cl)cccc3Cl)oc2C)cc1)c1ccc(OC(C)C(=O)O)cc1 (configuration not stated)
Activity (HepG2): Toxic | Activity [8]: inactive

CCC(CC)(c1ccc(OCc2coc(-c3c(Cl)cccc3Cl)n2)cc1)c1ccc(OC(C)C(=O)O)cc1 (configuration not stated)
Activity (HepG2): Toxic | Activity [8]: inactive

Cc1oc(-c2ccccc2)nc1COc1ccc(Cc2ccc(OC(C)C(=O)O)cc2)cc1 (configuration not stated)
Activity (HepG2): Toxic | Activity [9]: Active | Activity [10]: Active | Activity [11]: Active | Activity [12]: Active | Activity [13]: Active | Activity [14]: Active | Activity [15]: Active | Activity (HEK-293T): Non-Toxic | Activity [8]: inactive | Activity (HT-29): 70% | EC50 [16]: 100 nM | Activity [17]: 30% | Activity [18]: Active | EC50 [19]: 290 nM

CCC(CC)(c1ccc(OCc2coc(-c3ccccc3)n2)cc1)c1ccc(OC(C)C(=O)O)cc1 (configuration not stated)
Activity (HepG2): Toxic | Activity [8]: inactive

CCC(CC)(c1ccc(OCc2nc(-c3ccccc3)oc2C)cc1)c1ccc(OC(C)C(=O)O)cc1 (configuration not stated)
Activity (HepG2): Toxic | Activity [8]: inactive

CC(Oc1ccc(Cc2ccc(OCc3coc(-c4ccccc4)n3)cc2)cc1)C(=O)O (configuration not stated)
Activity (HepG2): Toxic | Activity [8]: inactive | EC50 [16]: 39 nM | EC50 [19]: 290 nM
